Data: the RNAGym collection of RNA variant scans (doi:10.1126/science.aae0568)
Fewer inactive variants are shown than the library holds.

B1: tRNA (parent)
chain: GUUCCGUUGGCGUAAUGGUAACGCGUCUCCCUCCUAAGGAGAAGACUGCGGGUUCGAGUCCCGUACGGAACG

Variants of: B1
Experiment: yeast fitness relative to wild type (ratio to wild type); higher = fitter; tRNA-Arg(CCU), competitive growth, 37 C, YPD
How it was run: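 Gene amplicons from the start population and from each of six end populations were read by 100-nucleotide paired-end sequencing. Those end populations came from pooled Saccharomyces cerevisiae strains carrying tRNA-Arg(CCU) gene variants at the native locus, competed in YPD at 37°C for 24 hours. Fitness relative to wild type was worked out from changes in genotype frequencies. Genotypes needed ≥ 100 starting reads, and estimates < 0.5 were set to 0.5.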

Going from GUUCCGUUGGCGUAAUGGUCACGCAUCUCCCUCCUAAGGAGAACACUGCGGGUUCGAGUCCCGUACGAAACG to GUUCCGUUGGCGUUAUGGUAACGCGUCUCCCUCCUAAGGAGAAGACUGCGGGUUGGAGUCGCGUAUGGAACG, the yeast fitness falls from 0.523 to at most 0.5.

First: GUUCCGUUGGCGUAAUGGUAACGGGUCUCCCUCCUAAGGAGAAGACUGCGGGUUCGAGUCCCGUGCGGAACG
Second: GUUCAGUUGGCGUAAUGGUCACGCGUCUCCCUCCUAAGGAGAAGACUGCGGGUUCGAGUCCCGUACGGAACG
The yeast fitness of the first is lower: 0.703 for the first, 0.799 for the second.

GUUCCGUUGGCGUAAUGGUCAUGCGUCUGCCUCCUAAGGACAAGACUGGGGGAUCGAGUCCCGUAUGGAACG and GUUCCGUUGGCGUAAUGGUAACGCGUCUCCUACCCAAGGAGAAGACUGCGGGUUCGAGUCCCGUGCGGAACG cannot be ordered by yeast fitness: at most 0.5 for the first, at most 0.5 for the second.

First: GUUCCGUUGGCGUAUUGGUAACGCGUCUCCCUCCUAAGGUGAAGACUGUGGGUUCGAGUCCCGUACGGAACG
Second: GUUCCGUUGGCAGAAUGGUAACGCGUCUCCCUCCUAAGGAGAAGACUGCGGGUUCGAGUCCCGUACGGCACG
The yeast fitness of the first is higher: 0.599 for the first, 0.598 for the second.

First: GUUCCGUUGGCGUAAUGCUAACGCGUCUCCCUCCUAAGGAGAAGACUGCGGGUUCGAGUCCCGUACAGAACG
Second: GUUCCGUUGGCGCAAUGGUAACGCCUCUCCCUCCUAAGGAGAAGACUGCGGGUUCGAGUCCCGUACGGAACG
The yeast fitness of the first is lower: 0.728 for the first, 0.996 for the second.

GUCUGGUUGGCGUAACGGUAACGGGUCUCCCUCCUAAGGAGCAGACUGCGGGUUCGAAUCCCGUACGGAACG and GUUCCGUUGGGGUAAUGGUAACGCGUUUCCCUCCUAAGGAGAAGACUGCGGGUUCAGGUCCCGUACGGAACG cannot be ordered by yeast fitness: at most 0.5 for the first, at most 0.5 for the second.

Going from GUUCCGUUGGGGUAAUGGUAACGCGUCUCACUCCUAAGGAGAAGACUGCGGGUUCGAGUCCGGUACGCAACG to GUUCCGUUGGCGUAAUGGUAACGCGUCUCCCUUCUAAGGAGAAGACUGCGGGUUCGACUCCCGUACGGAACG, the yeast fitness rises from at most 0.5 to 0.635.

Going from GUUCCGUUGGCGUCAUGGUAACGCGUCUCCCUCUUAGGGAGAAGACUGCGGGUUCGAGUCCCGUACGGCACG to GUUCCGUUGGCGUAAUGGUAACGCGUCUCCCUCCUGAGGCGAAGACUGCGGGUUCGAGUCCCGUACGGAACG, the yeast fitness rises from at most 0.5 to 0.961.

First: GUUCCGUUGGCGUAAUGGUAAUGCGUCCGCCUACUAAGGAGAAGACUGCGGGUUCGAGUCCCGUACGGAACG
Second: GUUCCGUUGGCGUAAUGGUAACGCGUCUCCCUCCUAAGGAGAAGACUACGGGUUCGAGUCCCGUACGGAACG
The yeast fitness of the first is lower: at most 0.5 for the first, 0.982 for the second.

Going from GUUCCGUAAGCGUAAUGGUAACGUGUCUCCCUCCUAAGGAGAAGACUGCGGGCUCGAGUGCCGUACGGAACG to GUUCCGUUGGCGUAAUGGUAACGCGUCUCCCUCCUAAGGAGAAGACUGCGGGUUCGAGUCGCGUUCGGAACG, the yeast fitness rises from at most 0.5 to 0.651.

GUUCCGUAGGCGUAAUGGUAACGCGUCUCUCUCCUAAGGUGAAGACUGCGGCUUCGAGUCCCGUACGGAACG and GUUCCGUUGGCGUUAUGGUAACGCGUCUCCCUCGUACGGAGAAGACUGCGGGUUCGAGUCCCGUACGGAACG cannot be ordered by yeast fitness: at most 0.5 for the first, at most 0.5 for the second.

GUUCCGUUGGCGUAAUGGUAACGCGUCUCCCUCCUAAGGGGAAAACUGCGGGUUCGAGUCCCCUACGGAACG and GUUCCGUUGGAGUAACGCUAACGCGUCUCCCUCCUAAGGAGAAGCCUGCGGGUUCGAGACCCGUACGGAACG cannot be ordered by yeast fitness: at most 0.5 for the first, at most 0.5 for the second.

Going from GUUCCGUUGGCAAAAUGGUAACGCGUCUCCCUCCUAAGGACAAGCCUGCGGGUUCGAGUCCCGUACGGAACG to GUUCCGUUGGCGUAAAGGUAACGCGUCUCCAUACCAAGGAGAAGACAGCGGGUUCGAGUCCCGUACGGAACG, the yeast fitness falls from 0.546 to at most 0.5.

Going from GUUCCGUCGGCGCCAUGGUAACGCGUCUCUCUCCUAAGGAGGAGACUGCCGGUUUGAGUCCCGUACGGAACG to GUUCCGUUGGCGUAAUGGUACCGCGUCUCCCUCCUAAGGAGAAGACUGCGGGUACGAGUCCCGUACGGAACG, the yeast fitness falls from 0.671 to 0.552.

Going from GUUCCGAUGGCGUUAUGGUAAUGCGUAUCCCUUCUAAGGAGAAGCCUGCGGGCUCGAGUCCCGUACGGCACG to GUUCCGUUGGCGUAAUGGUGAGGCGUGUCUGUCCUAAGGAGAAGACUGCGCGUUCGAGUCCCGUGCGGAACG, the yeast fitness falls from 0.632 to 0.563.

GUUCCGUUGGAGUAAUGGUAACGCGUCUCCAUCCUAAGGAGAAGACUGCGGGUUCGAGUCGCGUCCGGACCG and GUUGCGUUGGCAUAAUGGUAACGUGUCUCCCUCCUAAGGAGAAGACUGCGGGUUCGAGUCCCGUACGGAACG cannot be ordered by yeast fitness: at most 0.5 for the first, at most 0.5 for the second.

First: GUUCCGUUGGCAUAAUGGUAACGCGUCUCCCUCCUAAGGAGAAGACUGUGGGUUCAAGUCGCGUACGGAACG
Second: GUUCCGUUGGCAUAAUGGUAACGCGUCUCCCUCCUAAGGCGAAGACUGCGGGUUCGAGUCCCGUACGGAACG
The yeast fitness of the first is lower: at most 0.5 for the first, 0.792 for the second.

Going from GUUCCGUUGGCGUAAUGGUAUCGCGUCUCCCUCCUAUGGAGACGACUGCGGGUUCGAGUCUCGUACGGAGCG to GUUCCGUUGGCGUAAUGGUAACGCGUCUACCUCGUAAGGAGAAGACUGCGGGUUCGCGUCCCGUACGGAACG, the yeast fitness falls from 0.517 to at most 0.5.

First: GUUCCGUUGGCGUAAUGGUAGCGUGUCUCCCUCCUAAGGAGAACACUGCGGGUUCGAGUCCCGUACGGAACG
Second: GUUACGUUGGCGUAAUAGUAACGCGUCUCCCUCCUAAGGAAAAGACUGCGGGUUCGAGUCUCUUACGAAACG
The yeast fitness of the first is higher: 0.583 for the first, at most 0.5 for the second.
